The values that follow come from ChEMBL document CHEMBL6083223, “Development of di-arylated 1,2,4-triazole-based derivatives as therapeutic agents against breast cancer: synthesis and biological evaluation” (RSC Med Chem, 2024).

Series [1] concerns MDA-MB-231. As to the kind of experiment: Antiproliferative activity against human MDA-MB-231 cells assessed as inhibition of cell growth at 10 uM incubated for 48 hrs by MTT assay. It is filed as functional. The method, boiled down:
(§1)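 Single-concentration screen: cells (ATCC; 37 °C, 5% CO₂) seeded at 4 × 10⁴ per well, adhered overnight, then treated 48 h at 10 μM. Medium removed, MTT (2.5 mg mL⁻¹) added for 4 h, formazan dissolved in DMSO, absorbance read at 570 nm; percent inhibition versus untreated cells.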

In series [2] the test system is MCF7. As to the kind of experiment: Antiproliferative activity against human MCF7 cells assessed as inhibition of cell growth at 10 uM incubated for 48 hrs by MTT assay. It is filed as functional. In short, it runs like this: as §1
In general terms: Formazan colour is commonly taken as a measure of viable cells.

Series [3] deals with ZR-75-1. The series can be described thus: Antiproliferative activity against human ZR-75-1 cells assessed as inhibition of cell growth at 10 uM incubated for 48 hrs by MTT assay. It is filed as functional. The method, boiled down:
as §1

For series [4], the system named is MCF7. As to the kind of experiment: Antiproliferative activity against human MCF7 cells assessed as inhibition of cell growth incubated for 48 hrs by MTT assay. It is filed as functional, cell-based. The note with it: MCF7, 48 h. The method, boiled down:
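MCF-7 exposed 48 h to 0.625, 1.25, 2.5, 5, 10, 20 and 40 μM. MTT (2.5 mg mL⁻¹) added for 4 h, medium removed, formazan solubilized in DMSO, absorbance at 570 nm; percent growth inhibition calculated and IC50 derived.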

The subject of series [5] is MDA-MB-231. The series can be described thus: Antiproliferative activity against human MDA-MB-231 cells assessed as inhibition of cell growth incubated for 48 hrs by MTT assay. In kind it is functional, cell-based. The note with it: MDA-MB-231, 48 h.
Series [6] relates to ZR-75-1. The series can be described thus: Antiproliferative activity against human ZR-75-1 cells assessed as inhibition of cell growth incubated for 48 hrs by MTT assay. In kind it is functional, cell-based. The note with it: ZR-75-1, 48 h.
Series [7] is described as follows: Cytotoxicity against human MCF-10A cells assessed as inhibition of cell growth incubated for 24 hrs by MTT assay. It is filed as toxicity, cell-based. The method, boiled down:
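Non-tumorigenic MCF-10A breast epithelial cells in 96-well plates (5% CO₂) exposed 24 h to 10, 50 and 100 μM. MTT (2.5 mg mL⁻¹) for 4 h, formazan dissolved in DMSO, absorbance at 570 nm; percent growth inhibition calculated to estimate IC50.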

A value given as a limit tells only on which side of the number the result lay.

Take `COc1ccc(-n2cnc(-c3ccc(Cl)cc3)n2)cc1OC`: the inhibition – broadly, the percentage by which the read-out fell short of the control – at 10 µM in the series with MDA-MB-231 [1] was found to be 0%; in the series on MCF7 [2] it was 9.2%; in the series with ZR-75-1 [3] it was 0%.
As to `COc1cc(-n2cnc(-c3cccc(C(F)(F)F)c3)n2)cc(OC)c1OC`, the inhibition at 10 µM in the series on MDA-MB-231 [1] was 5.77%; in the series on MCF7 [2], 48.6%; in the series with ZR-75-1 [3], 2.39%. Besides, the IC50 (in general, the concentration needed to halve the response being measured) with MCF7 [4] came to 11 µM; in the series on MDA-MB-231 [5], 94 µM; with ZR-75-1 [6] it was 98 µM.
For `COc1ccc(-c2ncn(-c3cc(OC)c(OC)c(OC)c3)n2)cc1OC`, the values for the inhibition at 10 µM in the series with MDA-MB-231 [1] and with MCF7 [2] were 23.5% and 28.9%, respectively.
In the same order, the values of `COc1cc(-n2cnc(-c3cccc(C=O)c3)n2)cc(OC)c1OC` are 22.6% and 13.4%.
In the same order, the values of `COc1cc(-n2cnc(-c3cccc4ccccc34)n2)cc(OC)c1OC` are 22.6% and 13.4%.
In the same order, the values of `COc1cc(-n2cnc(-c3ccc(F)c(F)c3)n2)cc(OC)c1OC` are 23.4% and 23.3%.
Consider `COc1cccc(-c2ncn(-c3cc(OC)c(OC)c(OC)c3)n2)c1`, for which the inhibition at 10 µM in the series with MDA-MB-231 [1] and with MCF7 [2] was 16.4% in each case.
`COc1ccc(-n2cnc(-c3ccc(C(F)(F)F)cc3)n2)cc1OC`: the inhibition at 10 µM in the series with MDA-MB-231 [1] is 15.8%; with MCF7 [2] it was 21.3%.
Regarding `COc1ccc(-n2cnc(-c3ccc(F)cc3)n2)cc1OC`, the inhibition at 10 µM turned out to be 16.8% in the series with MDA-MB-231 [1] and 17.6% with MCF7 [2].
On to `COc1cc(-n2cnc(-c3cccc(N)c3)n2)cc(OC)c1OC`, for which the inhibition at 10 µM amounted to 22.7% with MDA-MB-231 [1], 57.6% in the series with MCF7 [2] and 12.1% in the series with ZR-75-1 [3]. Besides, the figures for the IC50 in the series on MCF7 [4], with MDA-MB-231 [5] and in the series on ZR-75-1 [6] were 5.7 µM, 21 µM and 71 µM, respectively.
Turning to `COc1cc(-n2cnc(-c3cc(Cl)cc(Cl)c3)n2)cc(OC)c1OC`, the figures for the inhibition at 10 µM with MDA-MB-231 [1] and in the series with MCF7 [2] were 17.4% and 0%, respectively.
Consider `COc1cc(-n2cnc(-c3ccc4nc[nH]c4c3)n2)cc(OC)c1OC`, for which the inhibition at 10 µM with MDA-MB-231 [1] amounted to 31.6%; in the series with MCF7 [2], 58.5%; with ZR-75-1 [3], 21.2%. Also, the results for the half-maximal inhibitory concentration (IC50) with MCF7 [4], in the series with MDA-MB-231 [5] and in the series with ZR-75-1 [6] were 5.2 µM, 15 µM and 93 µM, respectively. In addition, the IC50 at 24 h in series [7] was above 100 µM.
